ChEMBL document CHEMBL1149630, “Damipipecolin and damituricin, novel bioactive bromopyrrole alkaloids from the Mediterranean sponge Axinella damicornis” (2007)
The source made the active and inactive calls. No cut-off for these calls is given here.

Assays:
[1] = test system: Neuron; experiment: Effect on NMDA/CaCl2 induced increase in intracellular calcium level in rat neuronal cells pretreated for 5 mins at 0.1 ug/ml after 20 mins in relative to control; type: functional
Summary of the method: (§1)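 Rat cortical neurons were fura-2-loaded (4 μM, 1 h, 37 °C) and preincubated 5 min with 0.1, 1 or 10 µg/ml compound in Ca/Mg-free Locke's, pH 7.4. They were stimulated at 10 min with 200 µM NMDA plus 2.5 mM CaCl2. The fura-2 340/380 ratio change was followed for 20 min and set relative to the vehicle control (100%).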

[2] = test system: Primary neuron; experiment: Effect on 5-HT/CaCl2 induced increase in intracellular calcium level in rat primary neuronal cells pretreated for 5 mins at 0.1 ug/ml after 10 mins; type: functional, cell-based
[3] = test system: Primary neuron; experiment: Effect on 5-HT/CaCl2 induced increase in intracellular calcium level in rat primary neuronal cells pretreated for 5 mins at 3 ug/ml after 20 mins in relative to control; type: functional, cell-based
Summary of the method: (§2)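 Rat cortical neurons from E17–18 Wistar embryos were grown serum-free on poly-L-lysine glass. They were loaded with 4 μM fura-2-AM for 1 h at 37 °C. Cells were preincubated 5 min with compound (0.01–10 µg/ml) in Ca/Mg-free Locke's, pH 7.4. 200 µM 5-HT plus 2.5 mM CaCl2 was added at 10 min. The 340/380 ratio increase was imaged over 20 min as % of DMSO/water control, ±SD of 3–5 experiments, ~90 cells each.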

[4] = test system: Primary neuron; experiment: Effect on 5-HT/CaCl2 induced increase in intracellular calcium level in rat primary neuronal cells pretreated for 5 mins at 10 ug/ml after 20 mins in relative to control; type: functional, cell-based; summary of the method: as §2
[5] = Effect on 5-HT/CaCl2 induced increase in intracellular calcium level in rat primary neuronal cells pretreated for 5 mins at 0.1 ug/ml after 20 mins in relative to control; type: functional, Primary neuron; summary of the method: as §2
[6] = test system: Neuron; experiment: Effect on NMDA/CaCl2 induced increase in intracellular calcium level in rat neuronal cells pretreated for 5 mins at 10 ug/ml after 20 mins in relative to control; type: functional; summary of the method: as §1
[7] = test system: PC-12; experiment: Cytotoxicity against PC12 cells at 10 ug/ml after 72 hrs by MTT assay; type: functional, cell-based
Summary of the method: (§3)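 Cells exposed 72 h to a range of concentrations; viability by MTT colorimetric read at 595 nm after overnight incubation at 37 °C. PC12 grown in DMEM/10% FCS/5% horse serum; HeLa and L5178y in RPMI 1640/10% FCS; all at 37 °C, 5% CO2.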

[8] = Effect on 5-HT/CaCl2 induced increase in intracellular calcium level in rat primary neuronal cells pretreated for 5 mins at 0.3 ug/ml after 20 mins in relative to control; type: functional, Primary neuron; summary of the method: as §2
[9] = test system: Neuron; experiment: Effect on L-glutamic acid/CaCl2 induced increase in intracellular calcium level in rat neuronal cells pretreated for 5 mins at 10 ug/ml after 20 mins in relative to control; type: functional
Summary of the method: (§4)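 Rat cortical neurons were loaded with 4 μM fura-2-AM, then preincubated 5 min with 0.1, 1 or 10 µg/ml compound in Ca/Mg-free Locke's, pH 7.4. 200 µM L-glutamic acid plus 2.5 mM CaCl2 was added at 10 min. The 340/380 nm ratio increase was recorded over 20 min and expressed as % of vehicle control.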

[10] = Effect on 5-HT/CaCl2 induced increase in intracellular calcium level in rat primary neuronal cells pretreated for 5 mins at 1 ug/ml after 20 mins in relative to control; type: functional, Primary neuron; summary of the method: as §2
[11] = test system: Neuron; experiment: Effect on NMDA/CaCl2 induced increase in intracellular calcium level in rat neuronal cells pretreated for 5 mins at 1 ug/ml after 20 mins in relative to control; type: functional; summary of the method: as §1
[12] = test system: HeLa; experiment: Cytotoxicity against HeLa cells at 10 ug/ml after 72 hrs by MTT assay; type: functional, cell-based; details: Homo sapiens; summary of the method: as §3
[13] = test system: Suberites domuncula; experiment: Effect on 5-HT/CaCl2 induced increase in intracellular calcium level in Suberites domunculas sponge cell pretreated for 5 mins at 1 ug/ml in relative to control
[14] = test system: Neuron; experiment: Effect on L-glutamic acid/CaCl2 induced increase in intracellular calcium level in rat neuronal cells pretreated for 5 mins at 1 ug/ml after 20 mins in relative to control; type: functional; summary of the method: as §4
[15] = test system: Neuron; experiment: Effect on L-glutamic acid/CaCl2 induced increase in intracellular calcium level in rat neuronal cells pretreated for 5 mins at 0.1 ug/ml after 20 mins in relative to control; type: functional; summary of the method: as §4
[16] = test system: Primary neuron; experiment: Effect on 5-HT/CaCl2 induced increase in intracellular calcium level in rat primary neuronal cells pretreated for 5 mins at 0.01 ug/ml after 20 mins in relative to control; type: functional, cell-based; summary of the method: as §2
[17] = Effect on 5-HT/CaCl2 induced increase in intracellular calcium level in rat primary neuronal cells pretreated for 5 mins at 0.03 ug/ml after 20 mins in relative to control; type: functional, Primary neuron; summary of the method: as §2
[18] = test system: Suberites domuncula; experiment: Effect on 5-HT/CaCl2 induced increase in intracellular calcium level in Suberites domunculas sponge cell pretreated for 5 mins at 0.1 ug/ml in relative to control
[19] = test system: L5178Y; experiment: Cytotoxicity against L5178y cells at 10 ug/ml after 72 hrs by MTT assay; type: functional, cell-based; summary of the method: as §3
[20] = test system: HEK293; experiment: Effect on 5-HT/CaCl2 induced increase in intracellular calcium level in HEK cells pretreated for 5 mins at 1 ug/ml after 20 mins in relative to control; type: functional, cell-based; details: Homo sapiens
Summary of the method: (§5)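 Cells on poly-L-lysine coverglass, loaded with 10 μM fura-2-AM (1 h, 37 °C), washed, held 1 h. In Ca2+/Mg2+-free Locke's solution pH 7.4, 1 μg/ml compound added for 5 min, then 200 μM 5-HT plus 2.5 mM CaCl2 at 10 min. 340/380 nm ratio recorded ≥20 min; rise vs 0.1% DMSO or water control set to 100%; three independent experiments, mean ± SD.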

[21] = test system: PC-12; experiment: Effect on 5-HT/CaCl2 induced increase in intracellular calcium level in PC12 cells pretreated for 5 mins at 1 ug/ml after 20 mins in relative to control; type: functional; summary of the method: as §5

With O=C(O[C@@H]1CCN[C@@H](C(=O)O)C1)c1cc(Br)c[nH]1 [DAMIPIPECOLIN] the Activity [1] was 114.1%, the Activity [2] was “Active” and the Activity [3] was “inactive”. The Activity [4] was “inactive”, the Activity [5] was 11.2% and the Activity [6] was 105.9%. The Activity [7] was “Not toxic”, the Activity [8] was 29.7% and the Activity [9] was 96.6%. For the same molecule, the Activity [10] was 38%, the Activity [11] was 70.4% and the Activity [12] was “Not toxic”. The Activity [13] was “inactive”, the Activity [14] was 90.5% and the Activity [15] was 83.3%. For the same molecule, the Activity [16] was “inactive”, the Activity [17] was 71.6% and the Activity [18] was “inactive”. The Activity [19] was “Not toxic”.
With C[N+]1(C)C[C@H](OC(=O)c2cc(Br)c[nH]2)C[C@@H]1C(=O)[O-] [DAMITURICIN] the Activity [7] was “Not toxic”, the Activity [20] was “inactive” and the Activity [21] was 43.8%. The Activity [12] was “Not toxic” and the Activity [19] was “Not toxic”.
